Measurements taken from ChEMBL document CHEMBL1156777, “Synthesis and antiprotozoal activity of cationic 1,4-diphenyl-1H-1,2,3-triazoles” (J Med Chem, 2010).
Calls of active or inactive are those of the source. The rule behind the calls is not given here.

Assays:
[1] = tested on: Mus musculus; experiment: Toxicity in NMRI mouse infected with Trypanosoma brucei rhodesiense STIB900 assessed as survival at 5 mg/kg, ip after administered for 4 consecutive days from day 3 postinfection measured after 7 to 30 days; format: organism-based; set-up: dose 5 mg/kg, route intraperitoneal; conditions: in vivo
How it was run: (§1)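 Female NMRI mice infected ip with 2 × 10⁴ STIB900 bloodstream forms. Groups of four dosed ip daily on days 3–6 postinfection; compounds in DMSO diluted with water to 10% final DMSO. Untreated infected controls. Tail-blood parasitaemia checked on days 7 and 10, twice weekly to day 30, then weekly to day 60. Relapse day recorded for mean relapse day; cure means parasite-free survival to day 60.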

[2] = tested on: Leishmania donovani; experiment: Antileishmanial activity against Leishmania donovani MHOM/SD/62/1S-CL2D; format: functional, organism-based
How it was run: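 Axenic amastigotes (MHOM/SD/62/1S-CL2_D) adapted from promastigotes and grown in amastigote medium at 37 °C. 6 × 10⁴ parasites per well were exposed to 2-fold serial dilutions for 72 h at 37 °C in humidified 5% CO₂. Growth was read with tetrazolium CellTiter reagent as absorbance at 490 nm. IC50 came from a four-parameter dose–response fit; duplicate determinations were averaged.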

[3] = tested on: Trypanosoma brucei rhodesiense; experiment: Antitrypanosomal activity against Trypanosoma brucei rhodesiense STIB900 infected in NMRI mouse assessed as mean parasitemia relaps day at 5 mg/kg, ip; format: functional; conditions: route intraperitoneal; how it was run: as §1
[4] = Selectivity index, ratio of IC50 for rat L6 cells to IC50 for Plasmodium falciparum K1; format: toxicity, cell-based; conditions: read-out: Ratio IC50
How it was run: (§2)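 Each index is L6 IC50 divided by parasite IC50. L6 values are from the 70 h resazurin assay. T. b. rhodesiense STIB900 values are from the 70 h resazurin assay. P. falciparum K1 values are from erythrocytic-stage [³H]-hypoxanthine incorporation: 48 h drug exposure, then 24 h with label. L. donovani values are from the 72 h axenic amastigote CellTiter assay.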

[5] = tested on: L6; experiment: Cytotoxicity against rat L6 cells after 70 hrs by alamar blue assay; format: cell-based; conditions: L6, 70 h
How it was run: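 Cells were exposed to serial dilutions for 70 h at 37 °C, 5% CO₂, then given resazurin for 2–3 h. IC50 came from sigmoidal curves; two independent runs in duplicate. Top concentration was 90 μg/mL, converted to μM by molecular weight.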

[6] = tested on: Trypanosoma brucei rhodesiense; experiment: Antitrypanosomal activity against Trypanosoma brucei rhodesiense STIB900 after 70 hrs by alamar blue assay; format: functional, organism-based; conditions: STIB900, 70 h
[7] = tested on: Plasmodium falciparum; experiment: Antiplasmodial activity against chloroquine-resistant Plasmodium falciparum K1 infected in human erythrocytes after 48 hrs assessed as [3H]hypoxanthine incorporation by liquid scintillation counting; format: functional, organism-based
[8] = Selectivity index, ratio of IC50 for rat L6 cells to IC50 for Trypanosoma brucei rhodesiense STIB900; format: toxicity, cell-based; conditions: read-out: Ratio IC50; how it was run: as §2
[9] = Selectivity index, ratio of IC50 for rat L6 cells to IC50 for Leishmania donovani MHOM/SD/62/1S-CL2D; format: toxicity, cell-based; conditions: read-out: Ratio IC50; how it was run: as §2
[10] = tested on: Mus musculus; experiment: Toxicity in NMRI mouse infected with Trypanosoma brucei rhodesiense STIB900 assessed as survival at 1 mg/kg, ip after administered for 4 consecutive days from day 3 postinfection measured after 7 to 30 days; format: organism-based; set-up: dose 1 mg/kg, route intraperitoneal; conditions: in vivo; how it was run: as §1
[11] = tested on: Trypanosoma brucei rhodesiense; experiment: Antitrypanosomal activity against Trypanosoma brucei rhodesiense STIB900 infected in NMRI mouse assessed as mean parasitemia relaps day at 10 mg/kg, ip; format: functional; conditions: route intraperitoneal
How it was run: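 Single-dose ip regimen at 10 mg/kg in female NMRI mice infected ip with 2 × 10⁴ STIB900 bloodstream forms, four mice per group. Dosing solution was DMSO diluted with water to 10% final DMSO. Tail-blood parasitaemia followed to day 60 postinfection, with relapse day recorded; untreated infected controls.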

[12] = tested on: Trypanosoma brucei rhodesiense; experiment: Antitrypanosomal activity against Trypanosoma brucei rhodesiense STIB900 infected in NMRI mouse assessed as mean parasitemia relaps day at 1 mg/kg, ip; format: functional; conditions: route intraperitoneal; how it was run: as §1
[13] = tested on: Plasmodium berghei; experiment: Antiplasmodial activity against Plasmodium berghei infected in mice (Mus musculus) assessed as inhibition of parasitaemia at 30 mg/kg, subcutaneous for 4 days; format: functional, organism-based; set-up: dose 30 mg/kg
How it was run: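 P. berghei mouse model. Compound was given subcutaneously at 30 mg/kg daily for four days. The read-out was blood parasite count. For in vivo use, compounds were dissolved in DMSO and diluted with distilled water to 10% DMSO final.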

[14] = tested on: Mus musculus; experiment: Toxicity in NMRI mouse infected with Trypanosoma brucei rhodesiense STIB900 assessed as survival at 8 mg/kg, ip after administered for 4 consecutive days from day 3 postinfection measured after 7 to 30 days; format: organism-based; set-up: dose 8 mg/kg, route intraperitoneal; conditions: in vivo; how it was run: as §1
[15] = tested on: Mus musculus; experiment: Toxicity in NMRI mouse infected with Trypanosoma brucei rhodesiense STIB900 assessed as survival at 2 mg/kg, ip after administered for 4 consecutive days from day 3 postinfection measured after 7 to 30 days; format: organism-based; set-up: dose 2 mg/kg, route intraperitoneal; conditions: in vivo; how it was run: as §1

Structure (SMILES)	Activity [1]	IC50 [2] [nM]	Activity [3] [days]	selectivity ratio [4]	IC50 [5] [nM]	IC50 [6] [nM]	IC50 [7] [nM]	selectivity ratio [8]	selectivity ratio [9]	Activity [10]	Activity [11] [days]	Activity [12] [days]	Activity [13]	Activity [14]	Activity [15]
COc1ccc(C2=NCCN2)cc1-c1cn(-c2ccc(C3=NCCN3)cc2)nn1.Cl.Cl	Toxic	> 100000	26	> 18800	> 188000	21	10	> 8950	–	–	–	–	–	–	–
COc1cc(C(=N)N)ccc1-n1cc(-c2cccc(C(=N)N)c2)nn1.Cl.Cl	Toxic	33000	13	> 7680	> 192000	11	25	> 17500	> 6	–	–	–	–	–	–
COc1ccc(C2=NCCN2)cc1-c1cn(-c2cccc(C3=NCCN3)c2)nn1.Cl.Cl	Non-toxic	4900	–	> 12600	> 176000	6	14	> 29300	> 36	Toxic	14	12	–	–	–
COc1ccc(C(=N)N)cc1-c1cn(-c2ccc(C(=N)N)cc2)nn1.Cl.Cl	–	4300	15.5	> 28300	> 198000	8	7	> 24800	> 46	–	–	–	–	–	–
Cl.Cl.Oc1cc(C2=NCCN2)ccc1-c1cn(-c2ccc(C3=NCCN3)cc2)nn1	Toxic	24000	10	> 317000	> 190000	38	0.6	> 5000	> 8	–	–	–	inactive	–	–
COc1cc(C(=N)N)ccc1-n1cc(-c2ccc(C(=N)N)cc2)nn1.Cl.Cl	Toxic	> 40000	34	> 20300	> 183000	38	9	> 4820	–	–	–	–	–	–	–
Cl.Cl.N=C(N)c1cccc(-n2cc(-c3cc(C(=N)N)ccc3O)nn2)c1	Toxic	20000	14.75	> 3780	> 136000	174	36	> 782	> 7	–	–	–	–	–	–
CC(C)NC(=N)c1ccc(-n2cc(-c3cc(C(=N)NC(C)C)ccc3O)nn2)cc1.Cl	Toxic	> 100000	28.75	> 6390	> 179000	116	28	> 1540	–	–	–	–	–	–	–
COc1ccc(C(=N)N)cc1-n1cc(-c2cccc(C(=N)N)c2)nn1.Cl.Cl	Toxic	> 100000	17	> 8000	> 224000	47	28	> 4770	–	–	–	–	–	–	–
COc1ccc(C(=N)N)cc1-n1cc(-c2ccc(C(=N)N)cc2)nn1.Cl.Cl	–	31000	23	> 11800	> 201000	16	17	> 12600	> 6	–	–	–	–	–	–
COc1cc(C(=N)N)ccc1-c1cn(-c2ccc(C(=N)N)cc2)nn1.Cl.Cl	–	13000	60	29700	59400	31	2	1920	5	–	–	–	–	–	–
Cl.Cl.N=C(N)c1ccc(-n2cc(-c3cccc(C(=N)N)c3)nn2)cc1	–	12000	17.33	2870	8600	8	3	1080	< 1	–	–	–	–	–	–
Cl.Cl.N=C(N)c1cccc(-c2cn(-c3cccc(C(=N)N)c3)nn2)c1	Toxic	48000	10	10400	219000	83	21	2640	5	–	–	–	–	–	–
CC(C)NC(=N)c1ccc(-c2cn(-c3ccc(C(=N)NC(C)C)cc3)nn2)cc1.Cl.Cl	–	25000	8	> 36600	> 183000	201	5	> 910	> 7	–	–	–	–	–	–
Cl.Cl.N=C(N)c1cccc(-c2cn(-c3ccc(C(=N)N)cc3O)nn2)c1	Toxic	> 100000	14	> 1190	> 209000	175	–	> 1190	–	–	–	–	–	–	–
Cl.Cl.N=C(N)c1ccc(-n2cc(-c3ccc(C(=N)N)cc3O)nn2)cc1	Non-toxic	4300	–	24600	49300	16	2	3080	11	–	–	–	–	–	–
Nc1nc(N)nc(Nc2ccc([As]3SCC(CO)S3)cc2)n1 (stereo not given) [MELARSOPROL]	–	–	–	–	–	–	–	–	–	–	–	20	–	Non-toxic	Non-toxic
Cl.Cl.N=C(N)c1cccc(-n2cc(-c3ccc(C(=N)N)cc3O)nn2)c1	–	8000	39	> 30000	> 210000	8	7	> 26200	> 26	–	–	–	–	–	–
Cl.Cl.N=C(N)c1ccc(-n2cc(-c3cc(C(=N)N)ccc3O)nn2)cc1	Non-toxic	> 50000	–	> 9960	> 219000	6	22	> 36500	–	–	–	–	–	–	–
Cl.Cl.c1cc(-c2cn(-c3ccc(C4=NCCN4)cc3)nn2)ccc1C1=NCCN1	Toxic	> 100000	8	50500	101000	53	2	1910	–	–	–	–	–	–	–
Cl.Cl.N=C(N)c1ccc(-c2cn(-c3cccc(C(=N)N)c3)nn2)cc1	–	17000	18	21500	86000	6	4	14300	5	–	–	–	–	–	–
CC(C)NC(=N)c1ccc(-n2cc(-c3ccc(C(=N)NC(C)C)cc3O)nn2)cc1.Cl.Cl	Non-toxic	> 50000	–	> 25700	> 180000	37	7	> 4860	–	–	–	–	–	–	–
Cl.Cl.Oc1ccc(C2=NCCN2)cc1-c1cn(-c2ccc(C3=NCCN3)cc2)nn1	Toxic	43000	10.75	> 21100	> 190000	43	9	> 4420	> 4	–	–	–	–	–	–
